Measured values published in paper PMC9896170 (Xenobiotica; the fate of foreign compounds in biological …, 2022).

Legend:
human CYP1B1 = target: T1, human CYP1B1 (Homo sapiens, UniProt Q16678); experiment: Oxidation of flavonoids by reconstituted purified CYP1B1, products by LC-MS/MS; assay type: in vitro ADME; settings: LC-MS/MS product detection
T1 sequence (Q16678 1-543): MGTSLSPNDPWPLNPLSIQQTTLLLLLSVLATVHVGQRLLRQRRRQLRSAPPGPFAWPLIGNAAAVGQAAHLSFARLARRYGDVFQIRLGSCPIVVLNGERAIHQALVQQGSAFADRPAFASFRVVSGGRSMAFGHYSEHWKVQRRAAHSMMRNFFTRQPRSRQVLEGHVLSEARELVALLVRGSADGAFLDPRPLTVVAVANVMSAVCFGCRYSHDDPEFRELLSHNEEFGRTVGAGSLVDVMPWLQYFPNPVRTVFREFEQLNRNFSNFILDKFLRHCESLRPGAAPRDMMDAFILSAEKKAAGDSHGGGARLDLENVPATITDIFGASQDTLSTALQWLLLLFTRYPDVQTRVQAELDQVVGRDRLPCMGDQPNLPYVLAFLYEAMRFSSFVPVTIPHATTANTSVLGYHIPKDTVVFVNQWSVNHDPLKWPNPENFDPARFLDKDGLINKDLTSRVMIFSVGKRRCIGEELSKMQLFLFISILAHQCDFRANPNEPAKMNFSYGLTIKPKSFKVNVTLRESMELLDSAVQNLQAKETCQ

human CYP2A13 = target: T2, human CYP2A13 (Homo sapiens, UniProt Q16696); experiment: Oxidation of flavonoids by reconstituted purified CYP2A13, products by LC-MS/MS; assay type: in vitro ADME; settings: LC-MS/MS product detection
T2 sequence (Q16696 1-494): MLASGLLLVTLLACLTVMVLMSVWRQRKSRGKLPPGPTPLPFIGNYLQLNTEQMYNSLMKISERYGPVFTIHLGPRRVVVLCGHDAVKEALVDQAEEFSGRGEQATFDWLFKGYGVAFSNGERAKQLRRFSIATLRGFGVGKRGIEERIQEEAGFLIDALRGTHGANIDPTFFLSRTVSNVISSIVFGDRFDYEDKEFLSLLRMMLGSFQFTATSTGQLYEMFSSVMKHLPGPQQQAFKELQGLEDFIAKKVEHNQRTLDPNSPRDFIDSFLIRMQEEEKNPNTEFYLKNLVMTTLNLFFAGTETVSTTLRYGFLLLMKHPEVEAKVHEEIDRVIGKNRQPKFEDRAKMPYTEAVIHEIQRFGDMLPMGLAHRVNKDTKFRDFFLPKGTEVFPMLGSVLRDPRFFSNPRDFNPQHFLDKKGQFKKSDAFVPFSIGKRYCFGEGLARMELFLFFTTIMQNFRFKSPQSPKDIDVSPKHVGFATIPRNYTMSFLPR
How it was run: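 Reconstituted system of purified E. coli-expressed human CYP2A13 (50 pmol), NADPH-P450 reductase (100 pmol), cytochrome b5 (100 pmol) and DLPC (50 μg). Flavonoid at 60 μM, 1 min preincubation, then NADPH-generating system added; 37 °C, 20 min. Stopped with ice-cold CH3CN, spun, supernatant run on positive-ESI LC-MS/MS. Products were identified from fragment ion spectra; rates were quantified with available standards, three separate determinations.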

## COc1ccc(-c2cc(=O)c3c(O)cc(O)cc3o2)cc1OC [3′4′diMe57diOHF, 3′,4′-dimethoxy-5,7-dihydroxyflavone]
Human CYP1B1
  Extent of oxidation by CYP1B1 (in words): only small amounts of products
Human CYP2A13
  Extent of oxidation by CYP2A13 (in words): only small amounts of products

## COc1ccc(-c2cc(=O)c3ccccc3o2)cc1OC [3′4′diMeF, 3′,4′-Dimethoxyflavone]
Human CYP1B1
  Extent of oxidation by CYP1B1 (in words): good substrate
